Compound activity as filed in PubChem.
An excerpt weighted towards active compounds, which were near 4.7% of everything screened.
NR3A LBD binder = modulates the human NR3A ligand-binding domain | NR3A LBD differential scanning fluorimetry, Tm shift; 0% = protein alone, 100% = glycine-bound protein | Tm shift relative to glycine control, % at 25 µM | hit rate 2.5% among 340,000 | AID 1259313;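 active = melting temperature shift of at least 10% of the positive control shift, at one fixed dose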
MPTP block = inhibitors of mitochondrial permeability transition pore. isolated mouse mitochondria, Ca2+ swelling absorbance, 30 min. inhibition, % at 10 µM. hit rate 1.4% among 360,000;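 active = inhibition of 50% or more, scaled per plate between neutral and stimulator controls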;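 also: 0% = DMSO wells given calcium and 100% = 1 mM EGTA wells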
SKN-1 block = blocks SKN-1 activity in C. elegans; hit rate 0.49% among 360,000; AID 624304; inhibition, % at 21.8 µM; C. elegans VP596 Pgst-4::GFP/RFP ratio, acrylamide-induced, 24 h;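 active = interference check ratio from 0.5 to 1.5 plus GFP to RFP signal ratio inhibition reaching or exceeding a fixed threshold, cut at about 30% in these data, passing the limit was not always enough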
MT1-MMP act inh = blocks activation of human MT1-MMP; GFP/RFP ratio change, % at 20 µM; AID 651647; HT1080 RFP-PRO-GFP cells, GFP/RFP ratio fluorescence, overnight; percent of plate control window, DMSO zero; hit rate 0.061% among 360,000; P50281;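 active = GFP/RFP ratio change of at least 30% with cell ATP level not reduced by more than half and red fluorescence within 50% of control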
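Assay system: HT1080 cells carrying an RFP-PRO-GFP reporter | Dosing: Single dose of 20 µM compound, 1% DMSO final | Incubation: Cells overnight before dosing, compound overnight, 37 °C, 5% CO2 | Evaluation: GFP/RFP fluorescence ratio | Control set: DMSO and RFP-L50D-GFP cell wells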
ADAM17 inh = inhibits human ADAM17 | inhibition, % at 6.95 µM | P78536 | recombinant ADAM17, EDANS/DABCYL FRET peptide cleavage | hit rate 0.83% among 370,000;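 active = inhibition above the mean of compounds lying between control limits plus 3 SD, set per campaign, cut at about 8.5% in these data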;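 also: 0% = DMSO-only wells as the low control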
ADAM10 inh = inhibitors of human ADAM10. O14672. recombinant ADAM10, EDANS/DABCYL FRET peptide cleavage, 3 h. inhibition, % at 7 µM. hit rate 0.62% among 370,000;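 active = inhibition above a per-campaign cutoff equal to the mean of compounds falling between control-based bounds plus 3 SD, cut at about 20% in these data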;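 also: 0% = DMSO wells while the 100% control is not disclosed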
Target sequence (O14672 214-748 limits assumed): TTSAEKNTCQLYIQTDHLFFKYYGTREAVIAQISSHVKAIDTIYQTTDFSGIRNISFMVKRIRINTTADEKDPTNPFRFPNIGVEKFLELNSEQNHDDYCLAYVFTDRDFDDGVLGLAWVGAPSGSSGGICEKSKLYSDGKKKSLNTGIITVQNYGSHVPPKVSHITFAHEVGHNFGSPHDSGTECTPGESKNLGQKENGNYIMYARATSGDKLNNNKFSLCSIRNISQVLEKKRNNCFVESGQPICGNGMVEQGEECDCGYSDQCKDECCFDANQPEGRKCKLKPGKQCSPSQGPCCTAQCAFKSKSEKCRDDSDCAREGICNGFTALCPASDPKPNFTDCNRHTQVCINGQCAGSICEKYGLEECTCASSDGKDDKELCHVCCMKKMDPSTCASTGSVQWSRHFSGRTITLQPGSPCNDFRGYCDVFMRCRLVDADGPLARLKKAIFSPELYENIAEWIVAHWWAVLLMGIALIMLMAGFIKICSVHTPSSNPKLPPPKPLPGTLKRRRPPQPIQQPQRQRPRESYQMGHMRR
* hit, by the source's call; i = inactive; x = no result given.

SMILES	NR3A LBD binder	MPTP block	SKN-1 block	MT1-MMP act inh	ADAM17 inh	ADAM10 inh
Cc1cccc(C2=NN(c3ccccc3)[C@@H](C(=O)N3CCOC3=O)[C@@H]2c2ccc(F)cc2)c1	-5.1	-1.3	-15.0	-2.7	-77.4	-282.3
Cc1ccc(N(CC(=O)NC2CCCC2)C(=O)CNC(=O)c2cccs2)cc1F	0.6	-1.3	8.0	-1.4	0.0	6.2
COc1ccc(S(=O)(=O)N(C)CC(=O)NCCC2=CCCCC2)cc1	-2.2	-1.9	18.9	-5.6	3.7	7.9
COc1c(O)ccc(/C=C(\C#N)c2nc3ccccc3[nH]2)c1[N+](=O)[O-]	22.8*	3.2	8.2	2.6	-47.9	-129.2
Nc1cc(-c2ccc(OC(F)(F)F)cc2)nn1-c1ccc(Cl)c(Cl)c1	24.1*	25.4	29.9	1.7	2.0	7.1
CC(C)c1ccc(N(C(=O)c2csnn2)C(C(=O)NC(C)(C)C)c2cccnc2)cc1 (centres undefined)	0.5	-0.9	-4.9	2.4	2.5	6.9
CCc1cc(Cn2nc(-c3ccccc3)cc2C(=O)NCc2cccs2)on1	-3.4	5.1	0.5	4.8	16.3*	37.1*
COc1ccc(-c2cnc3c(NC(C)=O)cc(-c4ccc(C(=O)N5CCOCC5)cc4)cn23)cc1OC	x	0.1	-4.5	0.7	-0.7	-12.7
O=C(N/N=C/c1ccc(OC(=O)c2ccccc2Cl)cc1)c1ccccn1	-6.7	-1.4	25.7	-1.0	x	x
CCc1c(C)nc2ncnn2c1NC1CCCc2ccccc21 (centres undefined)	-0.5	5.2	-0.7	-10.2	-1.7	0.6
O=C(/C=C/Nc1ccc(F)cc1F)c1ccc(Br)cc1	-9.2	3.7	7.9	-0.6	0.7	2.3
Cc1ccc(CCNC(=O)C2CCC(CNc3c(N4CCCC4)c(=O)c3=O)CC2)cc1 (centres undefined)	16.8*	-0.4	-12.6	2.5	-0.9	-10.8
N#Cc1ccc(-c2nc3c4ccccc4ccn3c2Cc2ccccc2C(F)(F)F)cc1	x	2.7	41.7*	2.7	-10.3	-42.0
CCN(CC)S(=O)(=O)c1ccc(NC(=O)c2ccc(NS(C)(=O)=O)cc2)cc1	-22.1	-0.2	7.4	4.5	-4.5	-4.3
O=C(CCC(=O)NCCO)NCCO	-1.4	1.4	1.0	0.8	-0.5	0.6
Nc1c(-c2cccs2)cnc2c(-c3ccc(F)cc3)cnn12	30.3*	1.5	-6.7	3.2	-33.9	-91.8
Cc1ccc(OCc2nc(-c3ccccn3)no2)c(Br)c1	-0.8	-2.1	5.3	3.5	0.3	5.2
NS(=O)(=O)c1ccc(NC(=O)COC(=O)c2ccc(S(=O)(=O)N3CCOCC3)cc2)cc1	14.0*	-0.4	2.4	0.0	-0.9	-11.1
COc1ccc(NC(=O)Cn2cc(C#N)c3ccccc32)cc1	0.5	0.7	-0.3	1.8	-3.8	0.0
COc1cc(C(=O)Nc2cccc3cccnc23)cc(OC)c1OC	-0.8	-2.0	6.2	-0.5	-3.5	2.3
Cn1c(=O)[nH]c(=O)c2c1nc(N/N=C/c1ccncc1)n2Cc1ccc(Cl)cc1	1.2	1.5	-6.1	12.2	-2.3	11.1
CC(C(=O)OCC(=O)c1c(N)n(C)c(=O)n(C)c1=O)N1C(=O)c2ccccc2C1=O (centres undefined)	3.5	-2.4	3.2	2.8	-0.8	4.6
O=C(/C=C/c1ccc(O)cc1)c1c(O)cc(O)cc1O	-4.4	-0.2	-5.6	1.5	0.9	-11.4
CCC1CCCCN1CCCNC(=O)C1CCCN(c2nn3c(=O)cc(C)nc3s2)C1 (centres undefined)	0.1	1.4	0.1	-1.9	1.3	3.0
Nc1ccc2nc(-c3ccc(N)c(Cl)c3)[nH]c2c1	15.8*	-5.2	-1.6	8.4	i	i
SMILES	NR3A LBD binder	MPTP block	SKN-1 block	MT1-MMP act inh	ADAM17 inh	ADAM10 inh
Cn1c(CNC(=O)c2ccc(Cl)cc2)nnc1SCC(=O)NC1=NCCS1	5.0	-2.5	-11.1	1.1	-1.9	2.4
O=S(=O)(c1ccc2nc(-c3ccccc3)[nH]c2c1)N1CCN(c2ccc(Cl)cc2)CC1	13.4*	38.7	-0.8	3.4	0.5	4.2
O=C(/C=C/c1ccccc1)Nc1cccc(C(=O)NCCCCc2ccccc2)c1	26.9*	3.1	-4.6	-2.6	5.5	17.4
CCC(=O)c1c[nH]c(C(=O)NCCCn2ccnc2)c1	12.2*	-4.8	-3.9	2.6	-4.9	3.8
COc1ccc(NC(=O)CNC(=O)CC23CC4CC(CC(C4)C2)C3)c(OC)c1	4.0	-0.6	3.7	4.7	-2.2	2.9
O=C(/C=C/c1ccccc1)NC(=S)NNC(=O)c1cccnc1	0.0	-1.2	35.9*	4.8	1.4	7.4
O=[N+]([O-])c1ccc(Cl)cc1CN1CCCCCC1	-2.2	0.0	-13.3	-1.7	0.5	1.1
C#CCn1c(=NC(=O)c2ccc(S(=O)(=O)N3CCCc4ccccc43)cc2)sc2cc(S(N)(=O)=O)ccc21	18.6*	-0.4	7.4	-21.8	2.3	11.1
CC(C)CCNC(=O)NC(=O)COc1c(F)c(F)cc(F)c1F	4.0	4.1	59.6*	3.4	0.1	-3.9
CCCCNC(=O)CSc1nc2ccsc2c(=O)n1C1CCN(C(=O)OCC)CC1	-3.0	-1.3	7.6	4.4	0.1	20.4*
COn1c(-c2ccccc2)nc2c1CCc1c-2no[n+]1[O-]	12.8*	0.3	-10.2	2.2	-2.0	3.1
O=C(COCc1ccccc1)N[C@@H]1c2ccccc2CC[C@@H]1OCc1ccccc1	16.8*	-2.5	14.3	-8.4	1.9	1.4
O=C1NC[C@@H](CCCCN2CCN(Cc3ccccc3)C(=O)C2=O)N(CCC2CCCCC2)C1=O	x	0.0	0.6	2.5	-7.4	-11.4
Nc1c(C(=O)Nc2ccc(S(=O)(=O)N3CCCC3)cc2)sc2nc3ccc(OC(F)(F)F)cc3cc12	22.0*	1.0	21.3	-137.9	x	x
CCC(=O)Nc1ccc(S(=O)(=O)Nc2nccs2)cc1	-1.8	-0.6	0.2	1.0	-2.5	-2.2
Cn1cccc1Cc1nnc(SCC(=O)Nc2ccc(F)cc2)n1-c1ccc(F)cc1	0.9	-0.5	-2.6	2.8	2.4	-13.8
Cc1ccc(NS(=O)(=O)c2cc(NC(=O)c3ccc4c(c3)NC(=O)CS4)ccc2Cl)c(C)c1	15.7*	23.1	11.7	-2.6	8.3	17.2
COCCN1C(=O)CC(NNC(=O)c2ccc(S(=O)(=O)N3CCCC3)cc2)C1=O (centres undefined)	-2.0	-0.8	100.6*	0.3	-2.1	-3.2
COC(=O)c1cnc(Oc2ccc(NC(=O)NC(=O)c3c(F)cccc3F)cc2)cc1C(F)(F)F	0.0	4.4	1.0	-0.2	-0.3	12.6
CCCc1c(C)c2ccc(OCC(C)=O)cc2oc1=O	11.7*	-2.3	2.1	2.8	-157.5	i
COC(=O)c1ccc(NC(=O)Nc2ccc3c(c2)OCO3)cc1	23.7*	7.6	-1.2	3.0	6.4	2.7
Cc1oc(C(C)(C)C)cc1-c1cc(NC(=O)c2ccc([N+](=O)[O-])cc2)n[nH]1	14.6*	19.7	3.0	2.9	4.0	6.7
Cc1cc(C)cc(C(=O)NCc2ccc3c(c2)OCO3)c1	0.5	-0.5	-0.4	-1.2	-5.8	-7.5
COc1ccc(NC(=O)CSc2nnc(C3CCCCC3)n2N)c(OC)c1	-1.9	-1.7	11.1	-1.8	-2.4	0.3
